The target of assay [1] is Cyclin-dependent kinase 2/cyclin E1 (Homo sapiens) (UniProt P24864+P24941). The assay is described as follows: Inhibition of CDK2/cyclinE (unknown origin) using histone-H1 and [gamma-33P]ATP at 10 uM by scintillation counting. The format is protein-complex assay. An outline of the steps:
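CDK2/cyclin E was run under a commercial kinase-profiling protocol in 8 mM MOPS pH 7.0 with 0.2 mM EDTA, 0.1 mg/ml histone H1, 10 mM magnesium acetate and 10 micromolar ATP including γ-³³P-ATP (500 cpm/pmol). Incorporation was measured by scintillation counting, with the no-inhibitor count set as 100% activity. Runs were done in triplicate.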

Assay [2] deals with Radical scavenging activity. Nature of the assay: Antioxidant activity assessed as DPPH radical scavenging activity by spectrophotometry. Also noted: concentration or dose not given beside the values. The format is functional.
A further assay deals with HCT-116. The assay is described as follows: Cytotoxicity against human HCT116 cells after 7 days by crystal violet staining based clonogenic assay. Format: functional, cell-based. Particulars: HCT-116, 168 h. The gist of the method:
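HCT116 cells in DMEM with 10% heat-inactivated FBS, seeded at 5 × 10³ cells/well in 24-well plates, untreated or exposed to four compound concentrations for 7 days. Colonies were fixed with 6% glutaraldehyde and stained with 0.1% crystal violet, and survival density was read by densitometry. IC50 came from curve fitting. The whole experiment was repeated independently three times.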

The compound `CC(C)C(=O)Oc1cc(O)c2c(c1)OC(c1ccc(O)cc1)CC2=O` (configuration not stated) displayed an inhibition in assay [1] of 42.1%. The Activity in assay [2] is 15.4%. The compound also came in with an IC50 in the assay on HCT-116 of 15.9 µM.
Regarding `O=C1CC(c2ccc(O)cc2)Oc2cc(O)cc(O)c21` (racemic), the inhibition in assay [1] amounted to 14.9%. For the same compound, the Activity in assay [2] turned out to be 59.3%. Besides, the half-maximal inhibitory concentration (IC50) with HCT-116 worked out at 36.8 µM.
Compound `Cc1ccccc1C(=O)Oc1cc(O)c2c(c1)OC(c1ccc(O)cc1)CC2=O` (configuration not stated) came in with an inhibition in assay [1] of 48.9%. Besides, the Activity in assay [2] is 14.2%. In the assay with HCT-116, the IC50 was determined as 6.03 µM.
The matching figures for `C=CCOc1cc(O)c2c(c1)OC(c1ccc(O)cc1)CC2=O` (configuration not stated): 84%, 20.7% and 1.91 µM.
For `CCOC(=O)N/N=C1\CC(c2ccc(O)cc2)Oc2cc(O)cc(O)c21` (configuration not stated), the inhibition in assay [1] was found to be 62.3%. Besides, the Activity in assay [2] worked out at 70.6%. In the assay with HCT-116, this compound gave a half-inhibitory concentration (IC50) of 4.35 µM.
In the case of `O=C1O[C@H]([C@@H](O)CO)C(O)=C1O`, in assay [2], the Activity amounted to 89.1%.
For `O=C(Oc1cc(O)c2c(c1)OC(c1ccc(O)cc1)CC2=O)c1cccs1` (configuration not stated), the inhibition in assay [1] is 83.6%. Besides, the Activity in assay [2] amounted to 11.2%. In the assay on HCT-116, the IC50 was determined as 1.2 µM.
In assay [1], `O=C(Oc1ccccc1)Oc1cc(O)c2c(c1)OC(c1ccc(O)cc1)CC2=O` (configuration not stated) came in with an inhibition of 42%. Moreover, in assay [2], the Activity came to 15.9%. 20 µM corresponded to half-maximal inhibition in the assay with HCT-116 (IC50).

One may read the inhibition as the change of the read-out against control, counted positive when it falls. As a reminder, the IC50 is the midpoint of a concentration-inhibition curve.

These data come from ChEMBL document CHEMBL2311341, “Design, synthesis and inhibitory activities of naringenin derivatives on human colon cancer cells” (Bioorg Med Chem Lett, 2013).
